Experimental data: ChEMBL document CHEMBL4706565, “Anti-glioma effects of 2-aminothiophene-3-carboxamide derivatives, ANO1 channel blockers” (Eur J Med Chem, 2020)
pIC50: −log10 of the molar value. Active and inactive are the calls of the source. The rule behind the calls is not given here.

Key:
[1] = test system: U-251; assay: Inhibition of anchorage-independent colony formation in human U251 cells at 100 uM incubated for 14 days by crystal violet staining based soft agar colony formation assay; format: functional; settings: time 14.0 day
Outline: (§1)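 Soft agar assay: 2.0×10^3 U251 cells in complete medium with 0.3% agar over a 0.6% bottom agar layer. Treated with compounds at 1-100 μM for 14 days, 37 °C, 5% CO2. Colonies stained with crystal violet for 24 h, whole wells photographed and colonies counted against DMSO control; n = 3.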

[2] = test system: U-251; assay: Antiproliferative activity against human U251 cells overexpressing ANO1 assessed as reduction in cell viability measured after 72 hrs by Celltiter-glo assay; format: functional
Outline: (§2)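 5.0×10^3 cells/well seeded, overnight, then compounds added as 1:4 serial dilutions in DMSO; viability read after 72 h with CellTiter-Glo luminescence. GI50 from fitted dose-response curves; triplicate wells, SD from three independent experiments. DMEM for U251 and U138, MEM for U87MG, both with 10% FBS and pen/strep, 37 °C, 5% CO2.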

[3] = molecular target: T1, Anoctamin-1 (Mus musculus, UniProt Q8BHY3); assay: Inhibition of GFP-fused mouse ANO1 channel expressed in HEK293A cells assessed as inhibition of ATP-induced channel current amplitude at membrane potential of +80 mV by patch clamp electrophysiology assay; format: cell-based, HEK293-A
T1 sequence (Q8BHY3 whole entry): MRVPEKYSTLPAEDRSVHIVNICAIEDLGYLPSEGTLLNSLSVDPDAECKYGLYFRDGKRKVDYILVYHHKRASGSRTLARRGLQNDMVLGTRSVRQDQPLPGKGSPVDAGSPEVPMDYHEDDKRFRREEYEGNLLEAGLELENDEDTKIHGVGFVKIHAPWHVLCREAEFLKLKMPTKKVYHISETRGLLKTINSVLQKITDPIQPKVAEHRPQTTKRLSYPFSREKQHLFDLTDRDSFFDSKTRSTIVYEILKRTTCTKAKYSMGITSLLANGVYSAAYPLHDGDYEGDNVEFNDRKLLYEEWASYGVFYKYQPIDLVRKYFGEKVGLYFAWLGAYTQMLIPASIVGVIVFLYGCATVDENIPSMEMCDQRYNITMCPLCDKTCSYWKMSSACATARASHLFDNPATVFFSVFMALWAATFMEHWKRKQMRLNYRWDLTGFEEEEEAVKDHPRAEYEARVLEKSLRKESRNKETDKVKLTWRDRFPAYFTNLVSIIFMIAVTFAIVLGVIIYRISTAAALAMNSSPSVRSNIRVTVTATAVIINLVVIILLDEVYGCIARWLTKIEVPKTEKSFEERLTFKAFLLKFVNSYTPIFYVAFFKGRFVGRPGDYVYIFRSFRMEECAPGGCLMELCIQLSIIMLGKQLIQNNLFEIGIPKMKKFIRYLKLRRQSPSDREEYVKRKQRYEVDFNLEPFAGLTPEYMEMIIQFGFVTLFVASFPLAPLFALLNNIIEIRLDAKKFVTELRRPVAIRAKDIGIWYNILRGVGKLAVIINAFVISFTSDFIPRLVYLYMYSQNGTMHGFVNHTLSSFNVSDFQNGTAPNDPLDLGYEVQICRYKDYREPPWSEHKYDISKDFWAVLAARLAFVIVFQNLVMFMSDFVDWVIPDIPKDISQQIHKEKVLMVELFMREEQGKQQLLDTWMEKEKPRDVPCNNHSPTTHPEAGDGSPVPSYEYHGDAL
Outline: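 Whole-cell recording at room temperature in HEK293A cells transfected with GFP-mANO1, GFP-mANO2 or GFP-mTTYH1. 1 s ramps from +80 to -80 mV, holding potential -10 mV. For ANO1/ANO2: pipette CsCl 146 mM with Ca-EGTA-NMDG, pH 7.3; bath NaCl-based, pH 7.3. For TTYH1: Tris-aspartate pipette (pH 7.2) and Tris-HCl bath (pH 7.4), with […] and BaCl2 added to block K+ channels, and hypotonic (220 mOsm/kg) bath. Washout recordings assessed reversibility.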

[4] = test system: U-251; assay: Inhibition of anchorage-independent colony formation in human U251 cells at 10 uM incubated for 14 days by crystal violet staining based soft agar colony formation assay; format: functional, cell-based; settings: time 14.0 day; outline: as §1
[5] = test system: U-251; assay: Inhibition of cell migration in human U251 cells at 10 uM incubated for 18 hrs by wound healing assay; format: functional
Outline: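 U251 monolayer, 2.0×10^5 cells/well, plated overnight, then scratched and washed with PBS. Wound area imaged before and after incubation; migration ratio taken from migrated area. One-way ANOVA.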

[6] = test system: U138-MG; assay: Antiproliferative activity against human U138 cells overexpressing ANO1 assessed as reduction in cell viability at 100 uM measured after 72 hrs by Celltiter-glo assay; format: functional; outline: as §2
[7] = molecular target: T2, Anoctamin-1 (Homo sapiens) (UniProt Q5XXA6); assay: Inhibition of human ANO1 channel expressed in HEK293 cells at 10 uM incubated for 10 mins by FLIPR assay relative to control; format: cell-based
T2 sequence (whole entry): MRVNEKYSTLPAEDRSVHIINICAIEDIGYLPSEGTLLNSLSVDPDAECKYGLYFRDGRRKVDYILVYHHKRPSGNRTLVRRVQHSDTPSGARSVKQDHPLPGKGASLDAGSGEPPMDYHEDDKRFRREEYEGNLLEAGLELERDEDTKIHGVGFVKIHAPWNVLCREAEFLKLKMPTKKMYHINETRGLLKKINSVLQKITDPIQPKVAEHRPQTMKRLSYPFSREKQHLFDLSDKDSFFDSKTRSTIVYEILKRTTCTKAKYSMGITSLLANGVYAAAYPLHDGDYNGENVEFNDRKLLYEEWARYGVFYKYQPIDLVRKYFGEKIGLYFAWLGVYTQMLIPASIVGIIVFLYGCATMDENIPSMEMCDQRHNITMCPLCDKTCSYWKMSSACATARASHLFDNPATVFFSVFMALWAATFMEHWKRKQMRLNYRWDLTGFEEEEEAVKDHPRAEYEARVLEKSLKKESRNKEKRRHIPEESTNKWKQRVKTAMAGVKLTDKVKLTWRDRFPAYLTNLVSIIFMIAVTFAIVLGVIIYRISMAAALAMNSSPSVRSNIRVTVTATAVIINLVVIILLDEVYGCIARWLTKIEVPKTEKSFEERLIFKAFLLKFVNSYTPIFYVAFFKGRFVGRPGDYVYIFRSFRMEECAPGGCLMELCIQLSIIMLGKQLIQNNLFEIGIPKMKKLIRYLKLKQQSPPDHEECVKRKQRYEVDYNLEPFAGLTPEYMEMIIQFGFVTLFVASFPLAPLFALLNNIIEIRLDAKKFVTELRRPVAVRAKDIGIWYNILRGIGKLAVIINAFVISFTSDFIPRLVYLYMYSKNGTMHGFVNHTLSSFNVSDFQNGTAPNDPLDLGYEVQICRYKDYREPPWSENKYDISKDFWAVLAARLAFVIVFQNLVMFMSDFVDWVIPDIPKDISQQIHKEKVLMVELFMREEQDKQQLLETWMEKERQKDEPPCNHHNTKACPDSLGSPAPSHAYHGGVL
Outline: (§3)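 HEK293 cells expressing human ANO1, 50,000 cells/well, plated overnight. Loaded with FLIPR Red membrane-potential dye in HEPES-buffered saline (pH 7.4) for 40-60 min at room temperature. Compound added for 10 min at room temperature, final DMSO 0.5%.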

[8] = molecular target: T3, Anoctamin-1 (Homo sapiens, UniProt Q5XXA6); assay: Inhibition of human ANO1 expressed in FRT cells assessed as inhibition of ATP-induced channel current treated 20 mins prior to ATP challenge and measured by pacth-clamp technique; format: cell-based
T3 sequence (Q5XXA6 whole entry): T2 sequence (whole entry)

[9] = test system: U-251; assay: Inhibition of cell invasion in human U251 cells at 10 uM incubated for 48 hrs by Boyden chamber method; format: functional
Outline: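 Boyden chamber invasion: U251 cells serum-starved 24 h, then 2.5×10^5 cells seeded in 8-μm ECMatrix-coated transwells. Treated with compound at 1 or 10 μM for 48 h at 37 °C. Invasion ratio from relative fluorescence.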

[10] = test system: U-251; assay: Inhibition of colony formation in human U251 cells at 10 uM incubated for 14 days by crystal violet dye based assay; format: functional; settings: time 14.0 day
Outline: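 Colonies stained 24 h with crystal violet in methanol/formaldehyde/PBS, washed, extracted with 10% acetic acid and read at A570 nm. Compared against DMSO control.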

[11] = test system: U-87 MG; assay: Antiproliferative activity against human U87MG cells overexpressing ANO1 assessed as reduction in cell viability at 100 uM measured after 72 hrs by Celltiter-glo assay; format: functional, U-87MG ATCC; outline: as §2
[12] = Antiproliferative activity against mouse primary astrocytes assessed as reduction in cell viability at 100 uM measured after 72 hrs by Celltiter-Glo luminescent assay; format: cell-based, Astrocyte
Outline: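 Primary astrocytes isolated from adult mouse brain by a previously reported method. 5.0×10^3 cells/well, compound as 1:4 serial DMSO dilutions, CellTiter-Glo viability at 72 h.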

[13] = molecular target: T3, Anoctamin-1; assay: Inhibition of human ANO1 channel expressed in HEK293 cells incubated for 10 mins by FLIPR assay; format: cell-based; outline: as §3

GI50 [2]: 79300 nM | pIC50 [3]: 5.56 | inhibition [7]: 63.9% | pIC50 [8]: 5.96 | pIC50 [13]: 5.59
Compound: CCc1c(C)nc(SCC(=O)Nc2ncc(-c3ccc(OC)cc3)s2)nc1O
inhibition [1]: inactive | inhibition [4]: inactive | inhibition at 10 µM [5]: 26.5% | inhibition at 100 µM [6]: < 50% | inhibition at 10 µM [9]: 19.2% | inhibition [10]: inactive | inhibition at 100 µM [11]: < 50% | inhibition at 72 h, 100 µM [12]: < 50%
